{"data": "Published values gathered from unrelated publications", "target": "Serine/threonine-protein kinase 3 (STK3, Homo sapiens, UniProt Q13188)", "Residues used in one study (Q13188 1-491)": "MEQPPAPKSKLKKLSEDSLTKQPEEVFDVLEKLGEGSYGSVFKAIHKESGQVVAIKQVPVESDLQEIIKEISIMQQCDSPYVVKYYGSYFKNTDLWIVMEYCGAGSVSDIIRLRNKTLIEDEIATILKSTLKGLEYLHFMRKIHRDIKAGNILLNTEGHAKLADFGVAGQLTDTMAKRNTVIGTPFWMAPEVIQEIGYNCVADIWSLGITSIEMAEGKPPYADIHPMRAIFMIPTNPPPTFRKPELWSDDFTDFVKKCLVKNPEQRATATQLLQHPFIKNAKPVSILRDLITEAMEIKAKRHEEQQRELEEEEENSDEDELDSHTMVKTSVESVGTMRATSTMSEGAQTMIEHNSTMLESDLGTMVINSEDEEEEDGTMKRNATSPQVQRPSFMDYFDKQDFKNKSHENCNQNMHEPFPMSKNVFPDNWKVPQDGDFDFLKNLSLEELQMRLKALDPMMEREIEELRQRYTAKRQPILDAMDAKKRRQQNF", "note": "Protocols differ between the studies behind these lines."}
{"SMILES": "Cc1cc(O)c(-c2ccc([C@@H](C)CN(C)C)cc2)c2c1[nH]c(=O)c1sccc12", "observed": "enzyme activity", "action": "inhibitor", "tested at": "0.1 µM", "measurement": "inhibition", "value": "9.39%"}
{"SMILES": "CN1CCN(C(=O)c2ccc(NC(=O)Nc3ccc(N(C)c4ccnc(Nc5ccc(CS(C)(=O)=O)cc5)n4)cc3)cc2)CC1", "observed": "binding", "tested at": "1 µM", "measurement": "remaining binding", "value": "16%"}
{"SMILES": "CC#CC(=O)N1CCC[C@H]1c1nc(-c2ccc(C(=O)Nc3ccccn3)cc2)c2c(N)nccn12", "observed": "enzyme activity", "action": "inhibitor", "tested at": "1 µM", "measurement": "inhibition", "value": "19%"}
{"SMILES": "CC(C)S(=O)(=O)c1ccc2nccc(Nc3ccc4sc(C5CCCC5)nc4c3)c2c1", "observed": "enzyme activity", "action": "inhibitor", "tested at": "1 µM", "measurement": "activity vs control", "value": "103%"}
{"SMILES": "C#Cc1cc(-c2cc(Nc3nc(N[C@@H](C)c4ccc(F)cn4)ncc3Cl)n[nH]2)ccc1C=O", "observed": "enzyme activity", "action": "inhibitor", "tested at": "0.2 µM", "measurement": "inhibition", "value": "29.9%"}
{"SMILES": "CCCCC(=O)Nc1ccc(-c2ccc3ncn(CCC)c(=O)c3c2)cn1", "observed": "binding", "method": "competition with immobilised ligand", "tested at": "0.5 µM", "measurement": "remaining binding", "value": "73%"}
{"SMILES": "COc1ccc2oc(-c3ccc4nc(N)oc4c3)c/c(=N\\c3ccccc3NC(=O)CCN)c2c1", "observed": "binding", "tested at": "1 µM", "measurement": "remaining binding", "value": "79%"}
{"SMILES": "CO[C@@H]1[C@H](N(C)C(=O)c2ccccc2)C[C@H]2O[C@]1(C)n1c3ccccc3c3c4c(c5c6ccccc6n2c5c31)C(=O)NC4", "observed": "enzyme activity", "action": "inhibitor", "tested at": "1 µM", "measurement": "inhibition", "value": "100%"}
{"SMILES": "Cc1ccc(NC(=O)c2ccnc(C(F)(F)F)c2)cc1-c1cc(OCCO)nc(N2CCOCC2)c1", "observed": "binding", "tested at": "1 µM", "measurement": "remaining binding", "value": "79%"}
